Series [1] is described as follows: Acute toxicity in zebrafish embryo assessed as survival rate at 20 uM measured after 96 hrs post fertilization relative to control. Also noted: species or system Danio rerio. The note with it: in vivo. Put shortly:
(§1)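 Lethality endpoints were coagulation and absence of heartbeat, checked by inverted microscope. Survival was compared with untreated embryos across three independent experiments; mean ± SD, ANOVA.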

Series [2] in a line: Acute toxicity in zebrafish embryo assessed as morphological changes by measuring pericardial edema at upto 160 uM measured after 96 hrs post fertilization. Also noted: species or system Danio rerio. The note with it: in vivo. In a few lines: (§2)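 Wild-type Danio rerio embryos were exposed in milli-Q water with compound dissolved in DMSO (≤0.25 v/v final). Controls were milli-Q water and water with DMSO. Embryos were held at 26.8 ± 1 °C and scored by inverted microscope at 24–96 hpf, after exposure at 160 µM, for bent spine, yolk sac edema, pericardial edema, short tail and bent tail.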

A short description of series [3]: Acute toxicity in zebrafish embryo assessed as survival rate at 160 uM measured after 96 hrs post fertilization relative to control. Also noted: species or system Danio rerio. The note with it: in vivo. Put shortly: as §1
Series [4] is described as follows: Antioxidant activity assessed as DPPH radical scavenging activity after 30 mins by spectrophotometric analysis relative to control. Type of series: functional. On the set-up: concentration or dose not given beside the values. Put shortly: (§3)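 Ascorbic acid was the reference standard. For DPPH, 0.2 mM DPPH in methanol was kept in the dark, mixed with compound at 5–160 µM (DMSO stock), and incubated 30 min in the dark at room temperature, then A517 was read. %RSA = (Ac−As)/Ac×100. Triplicate runs; IC50 taken from the plot of % scavenging versus concentration.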
(DPPH is a stable violet radical that fades when it is reduced.)

Series [5] in a line: Antioxidant activity assessed as ABTS radical scavenging activity after 30 mins by […].
A short description of series [6]: Antioxidant activity assessed as DPPH radical scavenging activity after 20 mins by […]. Type of series: functional.
Series [7] is described as follows: Acute toxicity in zebrafish embryo assessed as morphological changes by measuring bent tail at upto 160 uM measured after 96 hrs post fertilization. On the set-up: species or system Danio rerio. As to conditions: in vivo. In a few lines: as §2
The nature of series [8]: Antioxidant activity assessed as ABTS radical scavenging activity after 6 mins by spectrophotometric analysis relative to control. Type of series: functional. On the set-up: concentration or dose not given beside the values.
A short description of series [9]: Acute toxicity in zebrafish embryo assessed as morphological changes by measuring short tail at upto 160 uM measured after 96 hrs post fertilization. As to conditions: in vivo. On the set-up: species or system Danio rerio. Put shortly:
as §2

A short description of series [10]: Acute toxicity in zebrafish embryo assessed as hatching rate at 20 to 160 uM measured after 48 hrs post fertilization relative to control. Also noted: species or system Danio rerio. The note with it: in vivo, dose 20-160 µM. Put shortly:
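Controls were water and water with 0.5% DMSO. Incubation at 26.8 ± 1 °C, 20 embryos per well. Hatching scored over 0–96 hpf under an inverted microscope. Triplicate, three independent experiments; mean ± SD; ANOVA.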

The nature of series [11]: Antioxidant activity assessed as ABTS radical scavenging activity after 6 mins by spectrophotometric analysis. Type of series: functional.
The nature of series [12]: Antioxidant activity assessed as DPPH radical scavenging activity after 30 mins by spectrophotometric analysis. Type of series: functional. Put shortly:
as §3

A short description of series [13]: Acute toxicity in zebrafish embryo assessed as survival rate at 96 hrs post fertilization relative to control. The note with it: in vivo. Also noted: species or system Danio rerio; concentration or dose not given beside the values. In a few lines: as §1
Series [14] is described as follows: Acute toxicity in zebrafish embryo assessed as morphological changes by measuring bent spine at upto 160 uM measured after 96 hrs post fertilization. Also noted: species or system Danio rerio. As to conditions: in vivo. In a few lines:
as §2

A short description of series [15]: Acute toxicity in zebrafish embryo assessed as morphological changes by measuring yolk sac edema at upto 160 uM measured after 96 hrs post fertilization. The note with it: in vivo. Also noted: species or system Danio rerio. In a few lines: as §2
Series [16] is described as follows: Antioxidant activity assessed as ABTS radical scavenging activity after 30 mins by spectrophotometric analysis. Type of series: functional.

Converted amounts (≈) assume the structure as drawn.

As usually defined, the IC50 is the concentration that inhibits the measured activity by half. For the compound `CCCCCCCCCCCC1=C(O)C(=O)C=C(O)C1=O` [EMBELIN], the survival at 96 h, 20 µM in series [1] came to 52%. Moreover, the Activity result in series [2] was “Toxic”; in [4] it was 71.1%; in [7], “Toxic”; in series [8] it was 75.1%; in [9], “Toxic”; in series [10], 75.66%. Further, the Activity result in series [14] and in [15] was “Toxic” throughout. Also, in series [3], the survival at 96 h, 160 µM came out at 70%. Moreover, the IC50 worked out at 27.92 µg/mL (≈ 94.8 µM) in series [5]; 0.23 µg/mL (≈ 0.781 µM) in series [6]; 3.12 µM in [11]; 3.12 µM in series [12]; 27.9 µg/mL (≈ 94.8 µM) in series [16]. Also, the survival at 96 h in series [13] (read-out: Activity) amounted to 70%.
As to `C#Cc1ccc(CC2=C(O)C(=O)C(CCCCCCCCCCC)=C(O)C2=O)cc1`, the Activity entry in series [2] was “Toxic”; in series [4] it was 50.3%; in series [7] it was “Toxic”; in [8], 52.1%; in series [9], “Toxic”; in series [10], 51.33%. Besides, the Activity entry in series [14] and in [15] was “Toxic” each time. The figures for the half-inhibitory concentration (IC50) in [11] and in series [12] were 4.72 µM and 4.9 µM, respectively. The survival at 96 h in [13] (read-out: Survival) was more than 90%.
Take `CCCCCCCCCCCC1=C(O)C(=O)C(Cc2cccc(Oc3ccccc3)c2)=C(O)C1=O`: the survival at 96 h, 20 µM in [1] is 52%. The Activity result is “Toxic” in [2]; 80% in series [4]; “Toxic” in series [7]; 80.2% in series [8]; “Toxic” in [9]; 75.66% in series [10]. For the same compound, the Activity result in series [14] and in series [15] was “Toxic” each time. The survival at 96 h, 160 µM in [3] came out at 70%. The IC50 in series [11] turned out to be 2.36 µM; in series [12], 2.88 µM. Also, the survival at 96 h in series [13] (read-out: Activity) was determined as 70%.
As for `CCCCCCCCCCCC1=C(O)C(=O)C(Cc2ccccc2Cl)=C(O)C1=O`, the Activity result in [2] is “Toxic”; in series [4] it was 50.3%; in series [7], “Toxic”; in series [8], 52.1%; in series [9] it was “Toxic”; in series [10], 51.33%. The Activity result in [14] and in [15] was “Toxic” each time. The 50% inhibitory concentration (IC50) in series [11] stood at 5.54 µM; in [12], 4.62 µM. In addition, the survival at 96 h in [13] (read-out: Survival) is more than 90%.
